Substitutions are numbered along the chain they refer to.
Experiments:
Conditions in all cases: stereoisomer not certain
O52A1 = tested on: T1, O52A1
T1 sequence (whole entry): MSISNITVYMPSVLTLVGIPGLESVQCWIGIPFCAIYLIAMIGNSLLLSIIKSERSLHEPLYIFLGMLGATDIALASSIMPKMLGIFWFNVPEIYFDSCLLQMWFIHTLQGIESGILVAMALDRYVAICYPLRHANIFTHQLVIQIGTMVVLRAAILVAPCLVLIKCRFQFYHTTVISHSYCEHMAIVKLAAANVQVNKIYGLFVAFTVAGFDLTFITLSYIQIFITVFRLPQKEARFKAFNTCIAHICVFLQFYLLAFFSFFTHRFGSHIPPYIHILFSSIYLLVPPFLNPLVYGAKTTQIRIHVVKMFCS
Outline: (§1)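 Each entry records the cell line, G-protein, co-transfected protein and tags used. Methods varied with the source, often transient luciferase assays in mammalian cell lines. A receptor–molecule pair is called responsive (active) if the original authors judged its signal statistically different from baseline and non-responsive (inactive) otherwise.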

O52B6 V288I = tested on: T2, O52B6 V288I
T2 sequence (whole entry): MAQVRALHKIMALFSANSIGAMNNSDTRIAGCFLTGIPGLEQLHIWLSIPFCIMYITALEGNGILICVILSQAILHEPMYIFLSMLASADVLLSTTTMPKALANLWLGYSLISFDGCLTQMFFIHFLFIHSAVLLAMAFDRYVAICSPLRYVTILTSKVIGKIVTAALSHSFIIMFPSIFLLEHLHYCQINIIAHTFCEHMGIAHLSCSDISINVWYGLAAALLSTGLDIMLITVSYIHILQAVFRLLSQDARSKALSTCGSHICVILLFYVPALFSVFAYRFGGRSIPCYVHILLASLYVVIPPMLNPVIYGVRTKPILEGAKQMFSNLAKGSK
Outline: as §1

O52E2 R264C = tested on: O52E2 R264C
Outline: as §1

O52E4 = tested on: O52E4
Outline: as §1

O52E5 = tested on: O52E5
Outline: as §1

O52E8 = tested on: O52E8
Outline: as §1

O52H1 A89T H130R C242R = tested on: T3, O52H1 A89T H130R C242R
T3 sequence (whole entry): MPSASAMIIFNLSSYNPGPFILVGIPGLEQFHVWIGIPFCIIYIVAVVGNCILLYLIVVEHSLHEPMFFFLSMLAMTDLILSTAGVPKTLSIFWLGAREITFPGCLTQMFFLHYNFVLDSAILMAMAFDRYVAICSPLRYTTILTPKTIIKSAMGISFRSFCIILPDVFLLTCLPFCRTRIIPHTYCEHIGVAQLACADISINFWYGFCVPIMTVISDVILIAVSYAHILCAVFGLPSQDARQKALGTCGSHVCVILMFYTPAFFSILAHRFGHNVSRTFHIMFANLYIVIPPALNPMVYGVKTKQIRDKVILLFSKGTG
Outline: as §1

O52H1 H130R C242R = tested on: T4, O52H1 H130R C242R
T4 sequence (whole entry): T3 sequence (whole entry) with T89A
Outline: as §1

O52H1 = tested on: T5, O52H1
T5 sequence (whole entry): T3 sequence (whole entry) with T89A, R130H, R242C
Outline: as §1

O52I2 I74L = tested on: T6, O52I2 I74L
T6 sequence (whole entry): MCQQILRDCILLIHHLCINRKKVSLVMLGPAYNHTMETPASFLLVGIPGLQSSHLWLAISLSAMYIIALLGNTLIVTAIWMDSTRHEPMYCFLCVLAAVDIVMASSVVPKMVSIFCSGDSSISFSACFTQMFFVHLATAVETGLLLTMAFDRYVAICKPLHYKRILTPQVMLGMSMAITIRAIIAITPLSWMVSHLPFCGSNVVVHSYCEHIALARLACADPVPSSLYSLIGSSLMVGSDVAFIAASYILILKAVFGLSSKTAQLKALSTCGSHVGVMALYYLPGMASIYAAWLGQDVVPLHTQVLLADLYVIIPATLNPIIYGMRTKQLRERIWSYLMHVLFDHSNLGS
Outline: as §1

O52J3 T77A V128I Q141L = tested on: O52J3 T77A V128I Q141L
Outline: as §1

O52K1 A119T A149T = tested on: T7, O52K1 A119T A149T
T7 sequence (whole entry): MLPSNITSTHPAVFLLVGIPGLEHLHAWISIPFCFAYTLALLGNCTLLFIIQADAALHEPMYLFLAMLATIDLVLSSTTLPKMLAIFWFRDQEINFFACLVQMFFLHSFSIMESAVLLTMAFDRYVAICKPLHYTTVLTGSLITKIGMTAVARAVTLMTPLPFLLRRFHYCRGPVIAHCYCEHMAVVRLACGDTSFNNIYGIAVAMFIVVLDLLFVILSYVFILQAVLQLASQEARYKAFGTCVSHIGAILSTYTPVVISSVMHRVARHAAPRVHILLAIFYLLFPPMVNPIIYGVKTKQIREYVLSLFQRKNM
Outline: as §1

O52K1 Q52R = tested on: T8, O52K1 Q52R
T8 sequence (whole entry): T7 sequence (whole entry) with Q52R, T119A, T149A
Outline: as §1

O52L1 = tested on: T9, O52L1
T9 sequence (whole entry): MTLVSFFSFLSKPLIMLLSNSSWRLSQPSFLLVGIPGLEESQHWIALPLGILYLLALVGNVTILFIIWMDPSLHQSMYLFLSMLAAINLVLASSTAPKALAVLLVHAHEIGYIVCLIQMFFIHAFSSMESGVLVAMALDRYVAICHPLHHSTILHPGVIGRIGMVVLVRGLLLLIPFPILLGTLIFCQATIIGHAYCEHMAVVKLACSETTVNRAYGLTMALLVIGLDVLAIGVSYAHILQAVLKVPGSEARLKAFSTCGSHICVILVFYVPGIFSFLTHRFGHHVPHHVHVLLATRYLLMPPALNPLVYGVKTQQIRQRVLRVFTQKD
Outline: as §1

O52M1 S305R = tested on: T10, O52M1 S305R
T10 sequence (whole entry): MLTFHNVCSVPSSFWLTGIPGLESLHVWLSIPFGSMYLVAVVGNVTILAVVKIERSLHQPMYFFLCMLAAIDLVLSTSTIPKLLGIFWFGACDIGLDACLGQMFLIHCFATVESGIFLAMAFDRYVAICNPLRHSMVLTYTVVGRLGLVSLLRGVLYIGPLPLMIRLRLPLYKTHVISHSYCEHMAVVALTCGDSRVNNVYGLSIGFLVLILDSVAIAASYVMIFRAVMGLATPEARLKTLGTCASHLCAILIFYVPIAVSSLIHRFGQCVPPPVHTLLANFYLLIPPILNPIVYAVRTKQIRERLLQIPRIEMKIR
Outline: as §1

O52N1 R167C F247I = tested on: T11, O52N1 R167C F247I
T11 sequence (whole entry): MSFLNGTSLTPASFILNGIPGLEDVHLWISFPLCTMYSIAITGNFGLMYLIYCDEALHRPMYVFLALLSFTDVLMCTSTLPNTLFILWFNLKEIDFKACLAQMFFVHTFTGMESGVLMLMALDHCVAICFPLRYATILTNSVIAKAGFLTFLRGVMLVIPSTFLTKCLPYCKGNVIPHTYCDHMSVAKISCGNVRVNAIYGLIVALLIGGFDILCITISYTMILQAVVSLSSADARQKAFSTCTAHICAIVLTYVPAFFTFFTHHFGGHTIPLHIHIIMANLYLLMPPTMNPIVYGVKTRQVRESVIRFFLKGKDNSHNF
Outline: as §1

O52N2 S249A H264R = tested on: T12, O52N2 S249A H264R
T12 sequence (whole entry): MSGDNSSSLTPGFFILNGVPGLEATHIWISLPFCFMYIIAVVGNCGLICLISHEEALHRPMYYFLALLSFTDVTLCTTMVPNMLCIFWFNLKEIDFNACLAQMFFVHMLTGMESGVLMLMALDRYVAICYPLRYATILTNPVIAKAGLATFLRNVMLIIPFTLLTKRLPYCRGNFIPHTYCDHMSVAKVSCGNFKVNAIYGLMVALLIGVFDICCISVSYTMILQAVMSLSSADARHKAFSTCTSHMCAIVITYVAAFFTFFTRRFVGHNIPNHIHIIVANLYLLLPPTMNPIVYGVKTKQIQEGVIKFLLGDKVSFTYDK
Outline: as §1

O52W1 H239R L254Q = tested on: T13, O52W1 H239R L254Q
T13 sequence (whole entry): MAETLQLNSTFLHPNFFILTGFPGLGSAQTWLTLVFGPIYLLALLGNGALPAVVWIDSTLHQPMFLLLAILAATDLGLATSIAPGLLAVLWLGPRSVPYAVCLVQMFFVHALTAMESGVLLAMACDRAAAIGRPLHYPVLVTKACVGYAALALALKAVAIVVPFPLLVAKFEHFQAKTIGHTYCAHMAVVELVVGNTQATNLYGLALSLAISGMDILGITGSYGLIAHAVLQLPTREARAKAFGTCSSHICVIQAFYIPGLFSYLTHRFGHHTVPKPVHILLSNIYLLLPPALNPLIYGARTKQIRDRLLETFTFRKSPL
Outline: as §1

O56A3 = tested on: T14, O56A3
T14 sequence (whole entry): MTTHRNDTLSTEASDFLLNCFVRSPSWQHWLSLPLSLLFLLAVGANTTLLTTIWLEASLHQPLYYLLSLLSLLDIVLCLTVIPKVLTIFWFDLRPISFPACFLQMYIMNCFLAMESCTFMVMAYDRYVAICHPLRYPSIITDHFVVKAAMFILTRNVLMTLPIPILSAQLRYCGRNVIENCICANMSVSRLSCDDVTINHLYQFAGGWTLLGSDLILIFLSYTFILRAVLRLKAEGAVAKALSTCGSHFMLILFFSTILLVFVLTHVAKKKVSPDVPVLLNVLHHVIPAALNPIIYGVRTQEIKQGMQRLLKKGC
Outline: as §1

O56A4 I247A = tested on: T15, O56A4 I247A
T15 sequence (whole entry): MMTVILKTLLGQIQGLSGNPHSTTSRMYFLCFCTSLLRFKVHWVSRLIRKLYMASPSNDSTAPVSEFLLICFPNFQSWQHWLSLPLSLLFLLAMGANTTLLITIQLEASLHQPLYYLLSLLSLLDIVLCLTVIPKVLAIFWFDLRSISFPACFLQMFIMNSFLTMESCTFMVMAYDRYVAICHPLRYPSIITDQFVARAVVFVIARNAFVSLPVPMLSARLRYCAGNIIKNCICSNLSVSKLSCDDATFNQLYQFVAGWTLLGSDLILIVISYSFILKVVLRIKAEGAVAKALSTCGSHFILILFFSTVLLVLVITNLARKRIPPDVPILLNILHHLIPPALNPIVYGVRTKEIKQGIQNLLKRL
Outline: as §1

Measured: odorant receptor agonist call

Sequence of O52E2 R264C (as listed by the source, stated change not applied): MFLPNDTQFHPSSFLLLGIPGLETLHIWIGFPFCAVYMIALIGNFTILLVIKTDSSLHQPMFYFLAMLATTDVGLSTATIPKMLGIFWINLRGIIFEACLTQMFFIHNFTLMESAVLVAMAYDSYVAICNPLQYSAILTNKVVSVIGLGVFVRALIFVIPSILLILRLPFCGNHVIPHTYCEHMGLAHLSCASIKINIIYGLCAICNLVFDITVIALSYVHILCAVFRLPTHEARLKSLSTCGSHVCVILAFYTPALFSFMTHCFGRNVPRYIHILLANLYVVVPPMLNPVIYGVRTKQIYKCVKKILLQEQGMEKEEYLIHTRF
Sequence of O52E5 (as listed by the source): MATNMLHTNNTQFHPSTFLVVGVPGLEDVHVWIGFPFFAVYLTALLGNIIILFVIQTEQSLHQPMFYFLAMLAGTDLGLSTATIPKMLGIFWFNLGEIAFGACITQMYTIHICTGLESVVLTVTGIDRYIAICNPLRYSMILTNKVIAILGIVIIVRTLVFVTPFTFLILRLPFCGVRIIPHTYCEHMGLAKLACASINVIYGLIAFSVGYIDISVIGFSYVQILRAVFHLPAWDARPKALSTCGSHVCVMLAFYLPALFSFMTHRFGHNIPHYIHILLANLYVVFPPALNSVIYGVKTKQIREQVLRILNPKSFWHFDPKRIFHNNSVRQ
Sequence of O52E4 (as listed by the source): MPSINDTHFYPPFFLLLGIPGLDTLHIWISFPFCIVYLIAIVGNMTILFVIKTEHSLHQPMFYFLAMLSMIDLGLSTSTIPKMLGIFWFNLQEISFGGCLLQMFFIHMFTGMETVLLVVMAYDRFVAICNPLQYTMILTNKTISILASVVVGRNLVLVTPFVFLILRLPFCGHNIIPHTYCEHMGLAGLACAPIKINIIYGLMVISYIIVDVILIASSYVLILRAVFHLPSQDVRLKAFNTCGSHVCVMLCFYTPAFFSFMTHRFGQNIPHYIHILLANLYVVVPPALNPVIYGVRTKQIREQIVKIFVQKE
Sequence of O52E8 (as listed by the source): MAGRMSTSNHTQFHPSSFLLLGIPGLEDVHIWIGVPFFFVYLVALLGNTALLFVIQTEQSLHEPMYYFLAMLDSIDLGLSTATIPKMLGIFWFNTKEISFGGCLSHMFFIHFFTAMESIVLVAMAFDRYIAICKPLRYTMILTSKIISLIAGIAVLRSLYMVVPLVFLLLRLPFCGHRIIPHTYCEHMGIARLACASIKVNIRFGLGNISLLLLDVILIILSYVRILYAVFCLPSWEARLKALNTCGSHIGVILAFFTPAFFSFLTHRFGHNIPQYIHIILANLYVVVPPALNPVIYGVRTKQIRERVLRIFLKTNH

CC1=NC(C)C(C)S1 (centres undefined)
inactive: all assays above

CC(CO)CS (centres undefined)
inactive: O52E8 | O52H1

CCC1OC(C)=C(O)C1=O (centres undefined)
inactive: all assays above

CCCC(S)CCOC(C)=O (centres undefined)
inactive: all assays above

CCC1OC(=O)C(O)=C1C (centres undefined)
inactive: all assays above

CCCCCC1CCCC(=O)O1 (centres undefined)
inactive: O52E8 | O52H1

CCCCC(S)C(C)CO (centres undefined)
inactive: O52E8 | O52H1

CCCCCCC=CCCC=O
not listed: O52E5 | O52L1
inactive: all other assays above

CC1CCCCCCCCCCCCC(=O)C1 (centres undefined)
inactive: O52E8 | O52H1

CCC(S)C(C)CO (centres undefined)
inactive: O52E8 | O52H1

CC1=C(O)C(=O)C(C)O1 (centres undefined)
inactive: all assays above

CCCCCC(S)C(C)CO (centres undefined)
inactive: O52E8 | O52H1

CC1=C(O)C(=O)OC1C (centres undefined)
inactive: all assays above

CC(=O)c1c(C)c([N+](=O)[O-])c(C(C)(C)C)c([N+](=O)[O-])c1C
inactive: O52E8 | O52H1

Cc1cnc(C)c(C)n1
inactive: all assays above

CCCCCC(=O)C(C)C(C)=O (centres undefined)
inactive: O52E8 | O52H1

Reference: the M2OR odorant receptor database
